These results are taken from ChEMBL document CHEMBL5036308, “Chiral Alkyl Groups at Position 3(1') of Pyropheophorbide-a Specify Uptake and Retention by Tumor Cells and Are Essential for Effective Photodynamic Therapy” (J Med Chem, 2021).

Data set [1] is described as follows: Drug uptake in human HN-143-T-EC cells assessed as drug retention in mitochondria measured after 72 hrs chase period by fluorescent microscopy. In kind it is ADME.
Data set [2] is described as follows: Drug uptake in tissue cultured human TEC1-2 cells assessed as drug retention at 1600 nM incubated for 24 hrs in presence of 10% fetal bovine serum measured after 24 hrs chase period by fluorescent microscopy. In kind it is ADME, tissue-based. The settings on record: tec1-2, 24 h, 1.6 µM.
Data set [3] in a line: Photoreactivation in human TEC21 cells in presence of 10% fetal bovine serum under 665 nm light for 9 mins measured after 24 hrs by immune blot analysis. The settings on record: tec-21, 24 h. The class given is cell-based. Put shortly: (§1)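 TEC-21 cells (p 8) treated 24 h in RPMI + 10% FBS with PS, imaged, chased 48 h in RPMI + 10% FBS, then irradiated 9 min with 665 nm light (6 mW/cm²). Cells were extracted immediately and immunoblotted for STAT3 crosslinking, EGFR and phospho-p38 MAPK.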

The nature of data set [4]: Drug uptake in human HN-143 T-EC cells assessed as drug retention at 1600 nM incubated for 24 hrs in presence of 10% fetal bovine serum measured after 48 hrs chase period by fluorescent microscopy imaging based analysis. The class given is ADME, cell-based. The note with it: 1.6 µM. In short, it runs like this: (§2)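 Cells incubated 24 h in medium with 10% serum and 1600 nM PS, then chased in PS-free medium for up to 72 h with daily medium changes. Cellular PS was measured daily by fluorescence microscopy; net fluorescence intensity per full image frame was quantified in arbitrary units.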

A short description of data set [5]: Drug uptake in human HN-143 T-EC cells assessed as slow release by measuring drug retention at 1600 nM incubated for 24 hrs in presence of 10% fetal bovine serum measured after 48 hrs chase period by fluorescent microscopy imaging based analysis. The class given is ADME, cell-based. The note with it: 1.6 µM. Put shortly: as §2
Data set [6] in a line: Drug uptake in human HN-143-T-EC cells assessed as drug retention in endoplasmic reticulum measured after 72 hrs by fluorescent microscopy. In kind it is ADME, cell-based.
A short description of data set [7]: Drug uptake in human HN-143 T-EC cells assessed as drug retention at 1600 nM incubated for 24 hrs in presence of 10% fetal bovine serum measured after 72 hrs chase period by fluorescent microscopy imaging based analysis. The class given is ADME, cell-based. The settings on record: 1.6 µM. In short, it runs like this: as §2
Data set [8] in a line: Drug uptake in human HN-143 T-EC cells assessed as drug retention at 1600 nM incubated for 24 hrs in presence of 10% fetal bovine by fluorescent microscopy imaging based analysis. In kind it is ADME, cell-based. The settings on record: 1.6 µM. In short, it runs like this: as §2
The nature of data set [9]: Drug uptake in tissue cultured human TEC1-2 cells assessed as drug retention at 1600 nM incubated for 24 hrs in presence of 10% fetal bovine serum measured after 48 hrs chase period by fluorescent microscopy. The class given is ADME, tissue-based. The settings on record: tec1-2, 24 h, 1.6 µM.
Data set [10] is described as follows: Lipophilicity, logP of the compound. The settings on record: octanol/water. In kind it is physicochemical.
A short description of data set [11]: Photoreactivation in human TEC21 cells assessed as STAT3cross-linking in presence of 10% fetal bovine serum under 665 nm light for 9 mins measured after 24 hrs by immune blot analysis. In kind it is cell-based. The settings on record: tec-21, 0.15 h. In short, it runs like this:
as §1

The structures appear in SMILES notation.

`CCCCOC(CCC)c1c(C)c2cc3nc(c4c5[nH]c(cc6nc(cc1[nH]2)C(C)=C6CC)c(C)c5C(=O)C4)[C@@H](CCC(=O)O)C3C` (stereo partly specified): the Drug uptake result in [1], in data set [2], in [4], in data set [5], in data set [6] and in data set [7] was “Active” throughout. For the same compound, the Drug uptake entry in data set [8] and in data set [9] was “Active” in each case. For the same compound, in data set [3], the Drug metabolism entry is on record as “Metabolite_Detected”. In addition, the logP in [10] came to 6.56. Further, the Activity in data set [11] turned out to be 3.1%.
